Screens as filed in PubChem BioAssay.
TAAR1 ag = human TAAR1 agonists, primary screen, Fluo-8 calcium fluorescence, CHO RD-HGA16 cells; activation, % at 3 µM; actives 0.99% (n = 360,000); vehicle wells 0%, saturating PEA agonist 100%;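 active means activation above the mean activation of all test compounds in the run plus 3 SD, cut at about 38% in these data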
Target sequence (Q96RJ0 whole entry, looked up): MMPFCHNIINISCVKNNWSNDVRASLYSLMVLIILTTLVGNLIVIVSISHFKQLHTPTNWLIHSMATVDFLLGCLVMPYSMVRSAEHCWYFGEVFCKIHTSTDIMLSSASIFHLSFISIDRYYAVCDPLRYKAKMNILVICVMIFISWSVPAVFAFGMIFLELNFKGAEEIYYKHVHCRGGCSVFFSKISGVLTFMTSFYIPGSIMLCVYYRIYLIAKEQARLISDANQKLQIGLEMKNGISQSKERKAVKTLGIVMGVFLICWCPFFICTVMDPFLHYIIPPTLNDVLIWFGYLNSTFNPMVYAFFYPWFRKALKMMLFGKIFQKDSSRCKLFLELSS
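Test system: RD-HGA16 (CHO) cells co-expressing Gα16 and hTAAR1 / Benchmarks: DMSO vehicle as 0%, PEA at EC100 as 100% / Repeats: no replicates (n 1) / Measure: % activation from peak over basal fluorescence ratio, DMSO-to-PEA scaled / Timing: 17-24 h plating, Fluo-8 75 min 37 °C, 30 min RT / Technique: kinetic Fluo-8 calcium fluorescence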
TAAR1 antag = human TAAR1 antagonists, primary screen, Fluo-8 calcium fluorescence, CHO RD-HGA16 cells; antagonist; inhibition, % at 3 µM; actives 1.5% (n = 360,000);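 active means inhibition above a per-plate cutoff, the mean inhibition of test compounds on that plate plus 3 SD, cut at about 49% in these data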
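Test system – hTAAR1-expressing CHO RD-HGA16 cells, Gα16-coupled · Also added – β-PEA at EC80 concentration, post-compound challenge · Compound – 3 µM, single point · Incubation – dye loading 75 min at 37 °C, then 30 min room temperature · Measured by – Fluo-8 intracellular calcium dye fluorescence, real-time kinetic reads · Benchmarks – vehicle and agonist controls · Replicates – singlicate, one well per test compound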
CHO parental Ca = ATP-evoked calcium signal inhibitors, parental CHO, primary screen, counter-screen for OX1R antagonist project, cell-based, fluorescence, Fluo-8 calcium dye; parental CHO-K1, ATP-induced calcium, Fluo-8 fluorescence; inhibition, % at 5.6 µM; actives 0.63% (n = 330,000); AID 463079, 2010;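 active means inhibition above that plate's mean sample inhibition plus 3 SD, cut at about 26% in these data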
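Test system: untransfected parental CHO cell line; also added: ATP stimulus; dosing: 5.6 µM, single dose; signal: calcium-sensitive Fluo-8 fluorescence; measure: percent inhibition of ATP-evoked calcium rise, normalized to controls; benchmarks: low control ATP plus DMSO, high control DMSO only; replication: one well per compound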
GPR7 antag = GPR7 receptor antagonists, primary screen, cell-based, fluorescence, single concentration; inhibition, % at 4.4 µM; AID 1861, 2009; actives 1.1% (n = 290,000); GPR7-expressing cells, fluorescence antagonist assay; Neuropeptides B/W receptor type 1 (Homo sapiens), P48145; in the data active means inhibition above about 16%, passing the limit was not always enough;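 further: cells stimulated with the agonist NPW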
OX1R antag-1 = antagonists of human orexin 1 receptor (OX1R). Orexin/Hypocretin receptor type 1 (Homo sapiens), O43613. actives 1.8% (n = 330,000). AID 485270, 2010. inhibition, % at 6.6 µM. OX1R-expressing cells, FRET antagonist read-out; in the data active means inhibition mostly above about 38%, no sharp cut-off; inactive means mostly below about 40%
Target sequence (O43613 whole entry, looked up): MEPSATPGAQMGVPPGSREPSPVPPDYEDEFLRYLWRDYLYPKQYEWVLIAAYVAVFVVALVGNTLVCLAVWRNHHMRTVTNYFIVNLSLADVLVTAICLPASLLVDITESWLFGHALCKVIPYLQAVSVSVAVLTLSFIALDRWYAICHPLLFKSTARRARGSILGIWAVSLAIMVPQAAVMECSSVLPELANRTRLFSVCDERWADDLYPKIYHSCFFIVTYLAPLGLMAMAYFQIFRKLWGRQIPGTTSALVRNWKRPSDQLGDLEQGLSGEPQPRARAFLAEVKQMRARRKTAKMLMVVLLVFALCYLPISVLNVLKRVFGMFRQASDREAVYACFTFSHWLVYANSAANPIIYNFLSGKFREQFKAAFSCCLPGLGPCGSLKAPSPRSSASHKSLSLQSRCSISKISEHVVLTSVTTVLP
OX1R antag-2 = OX1R (HCRTR1) antagonists, primary screen, fluorescence, CHO/OX1R cells, Fluo-8 calcium, orexin A; inhibition, % at 5 µM; actives 0.43% (n = 330,000); Orexin/Hypocretin receptor type 1 (Homo sapiens), O43613; Fluo-8 calcium fluorescence;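 active means inhibition above its plate's threshold, mean inhibition of all tested compounds on the plate plus 3 SD, cut at about 37% in these data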
nonsel antag count = nonselective antagonists in TAAR1 counter-screen cells, counter-screen for hTAAR1 antagonist project, cell-based, fluorescence, calcium; actives 77% (n = 2,400); inhibition, % at 3 µM; shares compounds with TAAR1 antag; counterscreen cell line, antagonist mode; in the data active means inhibition above about 22%;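 further: CHO-Ga16 host cells stimulated with ATP at an EC80 level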
TAAR1 ant conf = human TAAR1 antagonists, retest of hits, confirmation, cell-based, fluorescence. TAAR1-expressing cells, fluorescence antagonist read-out. AID 651785, 2012. actives 40% (n = 2,400). shares compounds with TAAR1 antag. inhibition, % at 3 µM; in the data active means inhibition above about 49%;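 further: CHO-Ga16 host cells challenged with agonist PEA near its EC80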
Ga16 ag counter = calcium activation in Ga16-expressing cells, counter-screen for TAAR1 antagonist project, cell-based, fluorescence; shares compounds with TAAR1 antag; agonist counterscreen; activation, % at 3 µM; actives 18% (n = 2,400); in the data active means activation above about 12%
TAAR1 ag counter = TAAR1 activation by candidate antagonists – cell-based, fluorescence, counter-screen for TAAR1 antagonist project | shares compounds with TAAR1 antag | hTAAR1 cell line, agonist mode | activation, % at 3 µM | actives 2% (n = 2,400); in the data active means activation above about 37%;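 further: CHO cells stably expressing TAAR1 with calcium dye readout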
Numbers stand for hits. Only some compounds are listed: those with a hit (about 4.6% of all), similar ones and a draw of the others.

What do the screens show for `O=C(NCc1ccccc1)C(c1ccc(F)cc1)N(Cc1cccs1)C(=O)c1cnccn1` (stereo not given)?
TAAR1 ag: inactive; TAAR1 antag: 52; CHO parental Ca: inactive; GPR7 antag: inactive; OX1R antag-1: inactive; OX1R antag-2: inactive; nonsel antag count: 31; TAAR1 ant conf: inactive; Ga16 ag counter: inactive; TAAR1 ag counter: inactive

What do the screens show for `COc1cc(/C=C(/C#N)c2nc3ccccc3[nH]2)ccc1OCc1ccc(C(=O)O)o1`?
TAAR1 ag: inactive; TAAR1 antag: inactive; CHO parental Ca: inactive; GPR7 antag: inactive; OX1R antag-1: inactive; OX1R antag-2: inactive

Results for Oc1ccccc1N1CCN(C(=S)Nc2ccc(SC(F)F)cc2)CC1 ?
TAAR1 ag: inactive; TAAR1 antag: 83; CHO parental Ca: inactive; GPR7 antag: inactive; OX1R antag-1: inactive; OX1R antag-2: inactive; nonsel antag count: 42; TAAR1 ant conf: 55; Ga16 ag counter: 14; TAAR1 ag counter: inactive

Results for CCc1ccc(NC(=O)c2cc(S(=O)(=O)N3CCc4ccccc43)cn2C)cc1 ?
TAAR1 ag: inactive; TAAR1 antag: inactive; CHO parental Ca: inactive; GPR7 antag: inactive; OX1R antag-1: inactive; OX1R antag-2: inactive

Results for Oc1ccccc1OCCOc1ccccc1OCCOc1ccccc1O ?
TAAR1 ag: inactive; TAAR1 antag: 79; CHO parental Ca: inactive; GPR7 antag: inactive; OX1R antag-1: inactive; OX1R antag-2: inactive; nonsel antag count: 35; TAAR1 ant conf: 55; Ga16 ag counter: inactive; TAAR1 ag counter: inactive

What do the screens show for `Cc1oc2cc(O)cc(C)c2c(=O)c1-c1cnn(-c2ccccc2)c1`?
TAAR1 ag: inactive; TAAR1 antag: 57.5; CHO parental Ca: inactive; GPR7 antag: inactive; OX1R antag-1: inactive; OX1R antag-2: inactive; nonsel antag count: 32.9; TAAR1 ant conf: inactive; Ga16 ag counter: inactive; TAAR1 ag counter: inactive

What do the screens show for `O=C(CCC(=O)c1cccs1)OCC(=O)c1ccccc1F`?
TAAR1 ag: inactive; TAAR1 antag: inactive

What do the screens show for `C[C@@H]1CCCCO[C@@H](CN(C)C(=O)c2ccccc2)[C@@H](C)CN([C@H](C)CO)C(=O)c2cc(N(C)C)ccc2O1`?
TAAR1 ag: inactive; TAAR1 antag: inactive

How did OC(c1cccc(Cl)c1)c1nc(-c2cc3ccccc3o2)cs1 (stereo not given) do in these assays?
TAAR1 ag: inactive; TAAR1 antag: 61.0; nonsel antag count: 36.4; TAAR1 ant conf: 49.4; Ga16 ag counter: inactive; TAAR1 ag counter: inactive

Results for CCOc1ccc(-c2c(C)sc3nc[nH]c(=O)c23)cc1 ?
TAAR1 ag: inactive; TAAR1 antag: 76; CHO parental Ca: inactive; GPR7 antag: inactive; OX1R antag-1: inactive; OX1R antag-2: inactive; nonsel antag count: 26; TAAR1 ant conf: inactive; Ga16 ag counter: inactive; TAAR1 ag counter: inactive

How did Cc1ccc2c(c1)C(=O)C(=O)N2Cc1ccc(Cl)cc1 do in these assays?
TAAR1 ag: inactive; TAAR1 antag: 55; CHO parental Ca: inactive; OX1R antag-1: inactive; OX1R antag-2: inactive; nonsel antag count: inactive; TAAR1 ant conf: inactive; Ga16 ag counter: inactive; TAAR1 ag counter: inactive

How did CCCNC(=O)CCn1c(=S)oc2ccccc21 do in these assays?
TAAR1 ag: inactive; TAAR1 antag: inactive; CHO parental Ca: inactive; GPR7 antag: inactive; OX1R antag-1: inactive; OX1R antag-2: inactive

What do the screens show for `Cc1cccc(NC(=O)C2CCN(S(=O)(=O)c3c(C)c(C)cc(C)c3C)CC2)n1`?
TAAR1 ag: inactive; TAAR1 antag: 78; CHO parental Ca: inactive; OX1R antag-1: inactive; OX1R antag-2: inactive; nonsel antag count: 24; TAAR1 ant conf: 50; Ga16 ag counter: inactive; TAAR1 ag counter: inactive

What do the screens show for `Cc1ccccc1NS(=O)(=O)c1ccc(C(=O)N2CCCC2)cc1`?
TAAR1 ag: inactive; TAAR1 antag: inactive; CHO parental Ca: inactive; OX1R antag-1: inactive; OX1R antag-2: inactive

How did O=C(CNC(=O)c1ccccc1)N=Nc1c(O)[nH]c2ccc(Br)cc12 do in these assays?
TAAR1 ag: inactive; TAAR1 antag: inactive; CHO parental Ca: inactive; GPR7 antag: inactive; OX1R antag-1: inactive; OX1R antag-2: inactive

What do the screens show for `Cc1ccc(C(=O)Nc2ccc(C)c(S(=O)(=O)Nc3ccccc3Cl)c2)s1`?
TAAR1 ag: inactive; TAAR1 antag: 68; CHO parental Ca: inactive; GPR7 antag: inactive; OX1R antag-1: inactive; OX1R antag-2: inactive; nonsel antag count: inactive; TAAR1 ant conf: inactive; Ga16 ag counter: inactive; TAAR1 ag counter: inactive

What do the screens show for `COc1ccc(S(=O)(=O)Cc2ccc(C(=O)N3CCN(c4cccc(C)c4)C(C)C3)o2)cc1` (stereo not given)?
TAAR1 ag: inactive; TAAR1 antag: 59.5; CHO parental Ca: inactive; GPR7 antag: inactive; OX1R antag-1: inactive; OX1R antag-2: inactive; nonsel antag count: 31.3; TAAR1 ant conf: inactive; Ga16 ag counter: inactive; TAAR1 ag counter: inactive

How did CCCCn1c2c(c(=N)c3c1CCC3)CCC2 do in these assays?
TAAR1 ag: inactive; TAAR1 antag: inactive; CHO parental Ca: inactive; GPR7 antag: inactive; OX1R antag-1: inactive; OX1R antag-2: inactive

How did CCN1/C(=C/c2ccc3cc(C)cc(C)c3[n+]2CC)Sc2cc(C)ccc21 do in these assays?
TAAR1 ag: inactive; TAAR1 antag: inactive; GPR7 antag: inactive

Results for O=C(CN1C(=O)C2C3CC(C(Br)C3Br)C2C1=O)N1CCOCC1 (stereo not given) ?
TAAR1 ag: inactive; TAAR1 antag: inactive; CHO parental Ca: inactive; GPR7 antag: inactive; OX1R antag-1: inactive; OX1R antag-2: inactive
